The molecules below were run against Toll-like receptor 4/MD-2 (Homo sapiens, UniProt O00206+Q9Y6Y9) (assay: Activation of TLR4/MD2 (unknown origin) expressed in HEK293 cells co-expressing CD14 assessed as induction of MyD88-dependent NF-kappaB activity after 24 hrs by NF-kappaB SEAP reporter gene assay). Details: hek293, 24 h.
Format: cell-based
In short: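 HEK293 cells stably transfected with human TLR4, MD-2, CD14 and an NF-κB-inducible promoter driving secreted embryonic alkaline phosphatase (SEAP). Compounds formulated at 2 mg/mL in 2% aq. glycerol (stock), applied as a dose response for 24 h. Read-out was relative SEAP activity in cell culture supernatants.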

Toll-like receptor 4/MD-2, sequence (O00206 whole entry): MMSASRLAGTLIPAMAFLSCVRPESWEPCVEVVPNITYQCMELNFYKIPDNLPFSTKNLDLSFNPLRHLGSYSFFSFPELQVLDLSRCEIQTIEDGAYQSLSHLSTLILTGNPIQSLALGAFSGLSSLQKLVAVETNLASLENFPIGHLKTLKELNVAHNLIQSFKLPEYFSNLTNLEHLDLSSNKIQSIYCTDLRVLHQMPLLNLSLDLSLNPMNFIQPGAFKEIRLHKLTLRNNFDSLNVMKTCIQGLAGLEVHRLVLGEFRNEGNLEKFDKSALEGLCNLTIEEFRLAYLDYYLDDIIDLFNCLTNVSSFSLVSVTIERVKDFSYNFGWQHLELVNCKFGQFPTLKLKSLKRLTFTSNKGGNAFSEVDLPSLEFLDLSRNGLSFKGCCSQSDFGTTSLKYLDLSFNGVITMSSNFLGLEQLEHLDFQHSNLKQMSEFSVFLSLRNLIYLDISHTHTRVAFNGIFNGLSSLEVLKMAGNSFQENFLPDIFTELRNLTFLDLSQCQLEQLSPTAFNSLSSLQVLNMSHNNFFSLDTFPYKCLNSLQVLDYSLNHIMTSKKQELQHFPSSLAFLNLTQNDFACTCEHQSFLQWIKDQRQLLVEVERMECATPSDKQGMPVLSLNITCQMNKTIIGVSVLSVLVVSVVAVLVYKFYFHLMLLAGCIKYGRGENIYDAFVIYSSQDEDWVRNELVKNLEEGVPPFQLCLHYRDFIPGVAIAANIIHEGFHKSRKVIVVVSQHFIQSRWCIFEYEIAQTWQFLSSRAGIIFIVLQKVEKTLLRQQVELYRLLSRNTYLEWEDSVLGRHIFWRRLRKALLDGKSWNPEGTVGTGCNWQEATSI
Toll-like receptor 4/MD-2, sequence (Q9Y6Y9 whole entry): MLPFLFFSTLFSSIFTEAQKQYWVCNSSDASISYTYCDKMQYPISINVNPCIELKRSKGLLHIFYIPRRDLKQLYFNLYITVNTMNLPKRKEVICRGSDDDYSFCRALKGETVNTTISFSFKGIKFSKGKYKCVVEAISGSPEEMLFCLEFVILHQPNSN

Q: How did the Activity turn out when `CCCCCCCCCCC[C@H](CC(=O)N[C@H]1[C@H](OC[C@@H](NC(=O)C[C@@H](CCCCCCCCCCC)OC(=O)CCCCCCCCC)C(=O)O)O[C@H](CO)[C@@H](OP(=O)(O)O)[C@@H]1OC(=O)C[C@@H](CCCCCCCCCCC)OC(=O)CCCCCCCCC)OCCCCCCCCCC` was run?
A: Its Activity is “Non-toxic”.

Q: With `CCCCCCCCCCC[C@H](CC(=O)N[C@H](CO[C@@H]1O[C@H](CO)[C@@H](OP(=O)(O)O)[C@H](OC(=O)C[C@@H](CCCCCCCCCCC)OCCCCCCCCCC)[C@H]1NC(=O)C[C@@H](CCCCCCCCCCC)OC(=O)CCCCCCCCC)C(=O)O)OCCCCCCCCCC` as the molecule, how does the Activity read?
A: The Activity was “Toxic”.

Q: `CCCCCCCCCCC[C@H](CC(=O)N[C@H]1[C@H](OC[C@@H](NC(=O)C[C@@H](CCCCCCCCCCC)OCCCCCCCCCC)C(=O)O)O[C@H](CO)[C@@H](OP(=O)(O)O)[C@@H]1OC(=O)C[C@@H](CCCCCCCCCCC)OC(=O)CCCCCCCCC)OCCCCCCCCCC` was tested. Which Activity did it give?
A: The Activity was “Non-toxic”.

Q: With `CCCCCCCCCCCCCC(=O)O[C@H](CCCCCCCCCCC)CC(=O)N[C@H]1[C@H](OC[C@H](NC(=O)C[C@@H](CCCCCCCCCCC)OC(=O)CCCCCCCCCCCCC)C(=O)O)O[C@H](CO)[C@@H](OP(=O)(O)O)[C@@H]1OC(=O)C[C@@H](CCCCCCCCCCC)OC(=O)CCCCCCCCCCCCC` as the molecule, how does the Activity read?
A: Its Activity is “Non-toxic”.

Q: `CCCCCCCCCCC[C@H](CC(=O)N[C@H]1[C@H](OC[C@@H](NC(=O)C[C@@H](CCCCCCCCCCC)OCCCCCCCCCC)C(=O)O)O[C@H](CO)[C@@H](OP(=O)(O)O)[C@@H]1OC(=O)C[C@@H](CCCCCCCCCCC)OCCCCCCCCCC)OCCCCCCCCCC` was tested. Which Activity did it give?
A: Its Activity is “Non-toxic”.

Q: `CCCCCCCCCCC[C@H](CC(=O)O[C@@H]1[C@@H](NC(=O)C[C@@H](CCCCCCCCCCC)OC(=O)CCCCCCCCC)[C@H](OC[C@@H](NC(=O)C[C@@H](CCCCCCCCCCC)OC(=O)CCCCCCCCC)C(=O)O)O[C@H](CO)[C@H]1OP(=O)(O)O)OCCCCCCCCCC` was tested. Which Activity did it give?
A: Its Activity is “Toxic”.

Q: `CCCCCCCCCCC[C@H](CC(=O)N[C@H](CO[C@@H]1O[C@H](CO)[C@@H](OP(=O)(O)O)[C@H](OC(=O)C[C@@H](CCCCCCCCCCC)OC(=O)CCCCCCCCC)[C@H]1NC(=O)C[C@@H](CCCCCCCCCCC)OC(=O)CCCCCCCCC)C(=O)O)OCCCCCCCCCC` was tested. Which Activity did it give?
A: Its Activity is “Non-toxic”.

Q: `CCCCCCCCCCC[C@H](CC(=O)N[C@H]1[C@H](OC[C@H](NC(=O)C[C@@H](CCCCCCCCCCC)OC(=O)CCCCCCCCC)C(=O)O)O[C@H](CO)[C@@H](OP(=O)(O)O)[C@@H]1OC(=O)C[C@@H](CCCCCCCCCCC)OC(=O)CCCCCCCCC)OC(=O)CCCCCCCCC` was tested. Which Activity did it give?
A: Its Activity is “Toxic”.

Q: Which Activity does the source give for `CCCCCCCCCCC[C@H](CC(=O)N[C@H]1[C@H](OC[C@H](NC(=O)C[C@@H](CCCCCCCCCCC)OCCCCCCCCCC)C(=O)O)O[C@H](CO)[C@@H](OP(=O)(O)O)[C@@H]1OC(=O)C[C@@H](CCCCCCCCCCC)OCCCCCCCCCC)OCCCCCCCCCC` here?
A: Its Activity is “Toxic”.

Q: `CCCCCCCCCCC[C@H](CC(=O)N[C@H]1[C@H](OC[C@@H](NC(=O)C[C@@H](CCCCCCCCCCC)OC(=O)CCCCCCCCC)C(=O)O)O[C@H](CO)[C@@H](OP(=O)(O)O)[C@@H]1OC(=O)C[C@@H](CCCCCCCCCCC)OCCCCCCCCCC)OCCCCCCCCCC` was tested. Which Activity did it give?
A: Its Activity is “Toxic”.

Q: How did the Activity turn out when `CCCCCCCCCCC[C@H](CC(=O)N[C@H]1[C@H](OC[C@@H](NC(=O)C[C@@H](CCCCCCCCCCC)OC(=O)CCCCCCCCC)C(=O)O)O[C@H](CO)[C@@H](OP(=O)(O)O)[C@@H]1OC(=O)C[C@@H](CCCCCCCCCCC)OC(=O)CCCCCCCCC)OC(=O)CCCCCCCCC` was run?
A: Its Activity is “Toxic”.

— ChEMBL document CHEMBL3352303, “Characterization of TRIF selectivity in the AGP class of lipid A mimetics: role of secondary lipid chains” (Bioorg Med Chem Lett, 2015)
